From ChEMBL document CHEMBL1155815, “Design, synthesis, and biological evaluation of Mannich bases of heterocyclic chalcone analogs as cytotoxic agents” (Bioorg Med Chem, 2008) come the findings set out here.

Common to all, as to assay type: functional, cell-based
Test [1] relates to PC-3. As to the kind of experiment: Cytotoxicity against human PC3 cells after 3 days by SRB assay. To be noted: for EC50: PC-3, 72 h. Put shortly: (§1)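 Cells grown in RPMI-1640 with HEPES, 0.25% sodium bicarbonate, 10% FBS and kanamycin. Freshly trypsinized cells were seeded at 1500–7500 per well and compounds added from DMSO-diluted stock. After 3 days, attached cells were fixed with cold 50% TCA, stained with 0.4% SRB, and absorbance read after dye solubilization. EC50 = 50% growth reduction, averaged over ≥3 independent determinations.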
In general terms: Sulforhodamine B stains cellular protein and so reports cell mass.

The test system of test [2] is MCF7. Description: Cytotoxicity against human MCF7 cells after 3 days by SRB assay. Particulars: for EC50: MCF7, 72 h. Put shortly: as §1
In test [3] the test system is KB. Description: Cytotoxicity against human KB cells after 3 days by SRB assay. Particulars: for EC50: 72 h. The method, boiled down:
as §1

The test system of test [4] is KB. As to the kind of experiment: Cytotoxicity against vinblastine-resistant human KB cells after 3 days by SRB assay. Particulars: in the assay text read “vincristine-resistant” for “vinblastine-resistant”; for EC50: 72 h. Put shortly: as §1

In brackets after ≈: the same amount, converted by molar mass. Activity calls are given as the source filed them. The rule behind the calls is not given here.

Usually EC50 stands for the concentration needed to bring the measured effect to its halfway point. A higher EC50 goes with a need for much substance. With `COc1cc(O)c(C(=O)/C=C/c2ccco2)cc1CN1CCOCC1`, the EC50 stood at 16.8 µg/mL (≈ 48.9 µM) in test [1], 1.51 µg/mL (≈ 4.4 µM) in test [2], 13.5 µg/mL (≈ 39.4 µM) in test [3] and 8.12 µg/mL (≈ 23.6 µM) in test [4].

On to `COc1cc(O)c(C(=O)/C=C/c2cccnc2)cc1CN1CCOCC1`, for which the values for the EC50 in test [1], in test [2] and in test [4] were 0.84 µg/mL (≈ 2.37 µM), 0.1 µg/mL (≈ 0.282 µM) and 4.64 µg/mL (≈ 13.1 µM), respectively. Further, the outcome in test [3] was inactive.

`Cc1ccsc1/C=C/C(=O)c1cccc(O)c1CN1CCOCC1`: the EC50 in test [1] was found to be 2.73 µg/mL (≈ 7.95 µM); in test [2], 1.12 µg/mL (≈ 3.26 µM); in test [3], 5.7 µg/mL (≈ 16.6 µM); in test [4], 1.64 µg/mL (≈ 4.78 µM).

In the case of `O=C(/C=C/c1ccncc1)c1ccc(O)c(CN2CCOCC2)c1`, the EC50 is 0.1 µg/mL (≈ 0.308 µM) in test [1], 0.15 µg/mL (≈ 0.462 µM) in test [2], 0.74 µg/mL (≈ 2.28 µM) in test [3] and 0.41 µg/mL (≈ 1.26 µM) in test [4].

In the case of `O=C(/C=C/c1cccs1)c1ccc(O)c(CN2CCOCC2)c1`, the EC50 in test [1] came to 6.49 µg/mL (≈ 19.7 µM); in test [2], 5.62 µg/mL (≈ 17.1 µM); in test [3], 5.14 µg/mL (≈ 15.6 µM); in test [4], 2.58 µg/mL (≈ 7.83 µM).

On to `O=C(/C=C/c1ccco1)c1cccc(O)c1CN1CCOCC1`, for which the EC50 is 3.8 µg/mL (≈ 12.1 µM) in test [1], 4.7 µg/mL (≈ 15 µM) in test [2], 5.63 µg/mL (≈ 18 µM) in test [3] and 5.77 µg/mL (≈ 18.4 µM) in test [4].

Regarding `CC(C)Oc1ccc(C(=O)/C=C/c2cccs2)c(O)c1CN1CCOCC1`, the EC50 in test [1] was 2.8 µg/mL (≈ 7.23 µM); in test [2] it was 0.66 µg/mL (≈ 1.7 µM); in test [3] it was 5.12 µg/mL (≈ 13.2 µM); in test [4], 1.45 µg/mL (≈ 3.74 µM).

As to `CCOc1cc(O)c(C(=O)/C=C/c2cccnc2)cc1CN1CCOCC1`, the outcome in test [1], in test [3] and in test [4] was inactive. For the same molecule, in test [2], the EC50 stood at 10.6 µg/mL (≈ 28.8 µM).

In the case of `O=C(/C=C/c1ccccn1)c1ccc(CN2CCOCC2)c(O)c1`, the EC50 is 0.83 µg/mL (≈ 2.56 µM) in test [1], 0.43 µg/mL (≈ 1.33 µM) in test [2], 1.3 µg/mL (≈ 4.01 µM) in test [3] and 0.68 µg/mL (≈ 2.1 µM) in test [4].

`CC(C)Oc1cc(O)c(C(=O)/C=C/c2cccs2)cc1CN1CCOCC1`: the EC50 in test [1] worked out at 4.04 µg/mL (≈ 10.4 µM); in test [2] it was 0.24 µg/mL (≈ 0.619 µM); in test [3], 9.44 µg/mL (≈ 24.4 µM); in test [4], 5.02 µg/mL (≈ 13 µM).

With `O=C(/C=C/c1ccccn1)c1ccc(O)c(CN2CCOCC2)c1O`, the EC50 was 0.95 µg/mL (≈ 2.79 µM) in test [1], 0.08 µg/mL (≈ 0.235 µM) in test [2], 1.54 µg/mL (≈ 4.52 µM) in test [3] and 0.8 µg/mL (≈ 2.35 µM) in test [4].

For `COc1ccc(/C=C/C(=O)c2cc(CN3CCOCC3)c(OC)cc2O)cc1`, the EC50 in test [1] was 8.11 µg/mL (≈ 21.2 µM); in test [2] it was 2.74 µg/mL (≈ 7.15 µM); in test [3], 9.6 µg/mL (≈ 25 µM); in test [4] it was 6.58 µg/mL (≈ 17.2 µM).

Turning to `COc1ccc(/C=C/C(=O)c2cccs2)c(CN2CCCCC2)c1O`, the 50% effective concentration (EC50) in test [1] turned out to be 2.02 µg/mL (≈ 5.65 µM); in test [2] it was 0.11 µg/mL (≈ 0.308 µM); in test [3] it was 2.93 µg/mL (≈ 8.2 µM); in test [4], 2.09 µg/mL (≈ 5.85 µM).

On to `CCOc1cc(O)c(C(=O)/C=C/c2sccc2C)cc1CN1CCOCC1`, for which the result in test [1], in test [2], in test [3] and in test [4] was inactive.

For the molecule `O=C(/C=C/c1cccnc1)c1ccc(O)c(CN2CCOCC2)c1`, the EC50 in test [1] was 0.68 µg/mL (≈ 2.1 µM); in test [2], 0.29 µg/mL (≈ 0.894 µM); in test [3], 2.11 µg/mL (≈ 6.5 µM); in test [4] it was 0.69 µg/mL (≈ 2.13 µM).

For `COc1ccc(/C=C/C(=O)c2ccco2)c(CN2CCCCC2)c1O`, the EC50 in test [1] turned out to be 3.07 µg/mL (≈ 8.99 µM); in test [2], 0.47 µg/mL (≈ 1.38 µM); in test [3], 5.18 µg/mL (≈ 15.2 µM); in test [4] it was 2.61 µg/mL (≈ 7.64 µM).

Take `CCOc1cc(O)c(C(=O)/C=C/c2ccccn2)cc1CN1CCOCC1`: the EC50 turned out to be 3.14 µg/mL (≈ 8.52 µM) in test [1], 4.13 µg/mL (≈ 11.2 µM) in test [2], 5.72 µg/mL (≈ 15.5 µM) in test [3] and 5.55 µg/mL (≈ 15.1 µM) in test [4].

Turning to `O=C(/C=C/c1ccco1)c1ccc(O)c(CN2CCOCC2)c1`, the EC50 was 7.43 µg/mL (≈ 23.7 µM) in test [1], 4.87 µg/mL (≈ 15.5 µM) in test [2], 6.12 µg/mL (≈ 19.5 µM) in test [3] and 3.27 µg/mL (≈ 10.4 µM) in test [4].

For `O=C(/C=C/c1ccccc1)c1cccc(O)c1CN1CCOCC1`, the EC50 in test [1] is 0.33 µg/mL (≈ 1.02 µM); in test [2] it was 0.28 µg/mL (≈ 0.866 µM); in test [3], 0.83 µg/mL (≈ 2.57 µM); in test [4], 0.36 µg/mL (≈ 1.11 µM).

For the molecule `CC(C)=CCOc1ccc(C(=O)/C=C/c2sccc2C)c(O)c1CN1CCOCC1`, in test [1], the outcome was inactive. In addition, the half-maximal effective concentration (EC50) in test [2] was 3.19 µg/mL (≈ 7.46 µM); in test [3], 8.43 µg/mL (≈ 19.7 µM); in test [4] it was 7.21 µg/mL (≈ 16.9 µM).

With `COc1cc(O)c(C(=O)/C=C/c2cccs2)cc1CN1CCOCC1`, the EC50 came out at 6.6 µg/mL (≈ 18.4 µM) in test [1], 3.12 µg/mL (≈ 8.68 µM) in test [2], 7.75 µg/mL (≈ 21.6 µM) in test [3] and 6.25 µg/mL (≈ 17.4 µM) in test [4].

For `CCOc1cc(O)c(C(=O)/C=C/c2ccc(C)o2)cc1CN1CCOCC1`, the outcome in test [1], in test [2], in test [3] and in test [4] was inactive.

For `O=C(/C=C/c1ccccn1)c1ccc(O)c(CN2CCOCC2)c1`, the concentration giving a half-maximal response (EC50) in test [1] was found to be 0.31 µg/mL (≈ 0.956 µM); in test [2], 0.12 µg/mL (≈ 0.37 µM); in test [3] it was 0.73 µg/mL (≈ 2.25 µM); in test [4], 0.3 µg/mL (≈ 0.925 µM).

`O=C(/C=C/c1ccccc1)c1ccc(O)c(CN2CCOCC2)c1`: the EC50 amounted to 0.18 µg/mL (≈ 0.557 µM) in test [1], 0.15 µg/mL (≈ 0.464 µM) in test [2], 2.11 µg/mL (≈ 6.52 µM) in test [3] and 0.69 µg/mL (≈ 2.13 µM) in test [4].

For the molecule `O=C(/C=C/c1ccccn1)c1ccc(CN2CCOCC2)c(O)c1CN1CCOCC1`, the EC50 in test [1] amounted to 0.44 µg/mL (≈ 1.04 µM); in test [2], 0.46 µg/mL (≈ 1.09 µM); in test [3], 0.82 µg/mL (≈ 1.94 µM); in test [4], 0.71 µg/mL (≈ 1.68 µM).

Take `COc1ccc(C(=O)/C=C/c2ccccn2)c(O)c1CN1CCOCC1`: the EC50 in test [1] amounted to 10.5 µg/mL (≈ 29.7 µM); in test [2], 0.25 µg/mL (≈ 0.705 µM); in test [3] it was 3.41 µg/mL (≈ 9.62 µM); in test [4], 1.13 µg/mL (≈ 3.19 µM).

As for `Cc1ccsc1/C=C/C(=O)c1cc(CN2CCOCC2)c(O)c(CN2CCOCC2)c1`, the EC50 in test [1] was 12.1 µg/mL (≈ 27.3 µM); in test [2] it was 16.2 µg/mL (≈ 36.6 µM); in test [3] it was 9.92 µg/mL (≈ 22.4 µM); in test [4] it was 12 µg/mL (≈ 27.1 µM).

For the molecule `O=C(/C=C/c1cccnc1)c1ccc(CN2CCOCC2)c(O)c1`, the EC50 came to 0.9 µg/mL (≈ 2.77 µM) in test [1], 0.67 µg/mL (≈ 2.07 µM) in test [2], 2.17 µg/mL (≈ 6.69 µM) in test [3] and 1.17 µg/mL (≈ 3.61 µM) in test [4].

Regarding `COc1ccc(/C=C/C(=O)c2cccnc2)c(CN2CCCCC2)c1O`, the EC50 is 6.77 µg/mL (≈ 19.2 µM) in test [1], 0.3 µg/mL (≈ 0.851 µM) in test [2], 6.14 µg/mL (≈ 17.4 µM) in test [3] and 2.64 µg/mL (≈ 7.49 µM) in test [4].

`CCOc1cc(O)c(C(=O)/C=C/c2ccco2)cc1CN1CCOCC1`: the result in test [1], in test [3] and in test [4] was inactive. In test [2], this molecule registered an EC50 of 20 µg/mL (≈ 56 µM).

Regarding `COc1cc(O)c(C(=O)/C=C/c2ccccc2)cc1CN1CCOCC1`, the EC50 in test [1] was found to be 0.78 µg/mL (≈ 2.21 µM); in test [2] it was 0.03 µg/mL (≈ 0.0849 µM); in test [3] it was 14.9 µg/mL (≈ 42.2 µM); in test [4], 3.5 µg/mL (≈ 9.9 µM).

With `COc1ccc(/C=C/C(=O)c2cccc(C)c2)c(CN2CCOCC2)c1O`, the EC50 in test [1] was determined as 0.66 µg/mL (≈ 1.8 µM); in test [2] it was 0.42 µg/mL (≈ 1.14 µM); in test [3] it was 1.12 µg/mL (≈ 3.05 µM); in test [4], 0.6 µg/mL (≈ 1.63 µM).

In the case of `O=C(/C=C/c1ccccn1)c1cc(CN2CCOCC2)c(O)c(CN2CCOCC2)c1`, the concentration for a half-maximal effect (EC50) in test [1] worked out at 1.72 µg/mL (≈ 4.06 µM); in test [2], 1.34 µg/mL (≈ 3.16 µM); in test [3], 2.31 µg/mL (≈ 5.45 µM); in test [4], 2.27 µg/mL (≈ 5.36 µM).

Take `O=C(/C=C/c1cccs1)c1cccc(O)c1CN1CCOCC1`: the EC50 amounted to 1.09 µg/mL (≈ 3.31 µM) in test [1], 1.66 µg/mL (≈ 5.04 µM) in test [2], 2.84 µg/mL (≈ 8.62 µM) in test [3] and 2.15 µg/mL (≈ 6.53 µM) in test [4].

Regarding `O=C(/C=C/c1ccncc1)c1ccc(CN2CCOCC2)c(O)c1`, the EC50 in test [1] was found to be 1.87 µg/mL (≈ 5.76 µM); in test [2] it was 1.23 µg/mL (≈ 3.79 µM); in test [3], 1.95 µg/mL (≈ 6.01 µM); in test [4], 2.62 µg/mL (≈ 8.08 µM).

Regarding `CCOc1cc(O)c(C(=O)/C=C/c2ccccc2)cc1CN1CCOCC1`, the EC50 in test [1] stood at 6.72 µg/mL (≈ 18.3 µM); in test [2], 5.24 µg/mL (≈ 14.3 µM); in test [4] it was 9.92 µg/mL (≈ 27 µM). For the same molecule, the outcome in test [3] was inactive.
